INS promoter inh = TRM-6 insulin promoter activity inhibition; inhibition, % at 2 µM; actives 0.9% (n = 130,000); TRM-6 cells (human fetal islet line), insulin promoter-eGFP reporter, imaging; reporter expression induced with tamoxifen; AID 1273;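 active = inhibition above the mean plus 3 SD, with well images judged a real hit on visual review, cut at about 60% in these data, passing the limit was not always enough; inconclusive = inhibition over the cutoff but images rejected on review; inactive = inhibition not above the cutoff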
Ins promoter up = MIN6 insulin promoter up-regulation. MIN6 insulin promoter-GFP reporter, high-content imaging; hits give high values. z-score at 5 µM. actives 0.3% (n = 190,000). AID 1625;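 active = z-score above 3 at 5 µM with at least 500 cells counted in the well; inconclusive = wells under 500 cells, flagged as cytotoxic or low count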
Dynein transport = dynein cargo transport inhibition | 3617.4 mouse cells, GR-EGFP nuclear translocation imaging; test concentration mostly 20 µM; stimulated with dexamethasone, 1 µM; hits give low values | z-score, hits read low | actives 0.47% (n = 220,000);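 active = plate z-score of nuclear minus cytoplasmic receptor signal below a set negative limit, without overly bright fluorescence or cell loss, cut at about -3.5 in these data, passing the limit was not always enough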;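 also: z-score of nuclear minus cytoplasmic ring GR-EGFP intensity difference per well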
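Buffer or medium: tet-free, stripped-serum medium; reagent: dexamethasone at 1.0 µM final, 30 min; incubation: 48 h induction, 1 h compound, 30 min dex at 37 °C; measured by: formaldehyde fixation, Hoechst nuclear stain, 10x automated fluorescence imaging; read-out: nuclear-to-cytoplasmic GR-EGFP distribution per well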
Autophagy HCS = alters autophagy in cells | MEF GFP-LC3 puncta imaging; test concentration mostly 10 µM | calls only at 10 µM (by protocol) | actives 0.98% (n = 190,000);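 active = percentage of spot-positive cells more than 3 SD above its plate mean, without a fluorescence outlier flag or 80% toxicity; inconclusive = no clear call, values can overlap the other calls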
Large screens that a line does not name were inactive. Compounds with a hit are over-represented: about 2% of the library has one in this group of screens.

Nc1ccc(S(=O)C(F)(F)F)cc1 (stereo not drawn)	none
CCC1=Nc2cc(C(=O)NCCCOC)ccc2Sc2ccccc21	Autophagy HCS active
CSc1ccc(/C=c2\s/c(=C\C(=O)C(C)(C)C)n(CC(=O)NCCC3=CCCCC3)c2=O)cc1	Autophagy HCS active
Cc1cccc2cc(C#N)c(SCc3nnc(-c4ccccc4[N+](=O)[O-])o3)nc12	Autophagy HCS active
Cc1ccc(C=C2C(Cl)=C(Cl)C(Cl)=C2Cl)cc1	Dynein transport -6.2 (no result: INS promoter inh, Autophagy HCS)
COc1ccc(COC(=O)C2=C(C)NC(=O)NC2c2ccc(O)c(OC)c2)cc1 (stereo not drawn)	none (no result: INS promoter inh)
COc1ccc(Cl)cc1NC(=O)CC(C)c1ccccc1 (stereo not drawn)	none (no result: Ins promoter up)
Cc1ccc(S(=O)(=O)c2cc3ccccc3oc2=Nc2ccc3c(c2)OCO3)cc1	Autophagy HCS active
C/C(=N\NC(=S)Nc1cc(S(=O)(=O)N2CCOCC2)ccc1Cl)c1ccc(N2CCOCC2)cc1	none (no result: INS promoter inh, Autophagy HCS)
CN1CC=C2C(C#N)=C(N)C(C#N)(C#N)[C@H](c3cccs3)[C@H]2C1	Autophagy HCS active (no result: Ins promoter up)
Cc1cc(C)cc(NC(=O)/C=C/c2ccc([N+](=O)[O-])s2)c1	Ins promoter up 6 (no result: INS promoter inh)
COc1ccc(-c2csc(N(CC3CCCO3)C(=O)c3cccs3)n2)cc1 (stereo not drawn)	none
CCOc1ncccc1C(=O)OCC(=O)N(CC)c1ccccc1	Autophagy HCS active
CCN(CC)c1ccc2c(c1)OC(N)=C(C#N)C2c1cccnc1 (stereo not drawn)	Autophagy HCS active (no result: INS promoter inh)
Cc1cc(NC(=O)COc2ccc(N(C)S(=O)(=O)c3ccccc3)cc2)no1	INS promoter inh 79
CCN(CC)C(=S)SCC(=O)Nc1ncc2c(n1)CC(C)(C)CC2=O	none (no result: INS promoter inh, Autophagy HCS)
COc1ccc(OC)c(C2=NOC(C(=O)NCC3CCCO3)C2)c1 (stereo not drawn)	Ins promoter up 3.7 (no result: INS promoter inh)
Nc1cc2c(cc1C(=O)c1ccccc1)OCCO2	none
CC(NC(=S)N1CCN(c2ccccc2)CC1)c1ccccc1 (stereo not drawn)	none (no result: INS promoter inh, Autophagy HCS)
COc1cc2c(=O)n(CCCC(=O)NCC3CCCO3)c(=O)n(CC(=O)c3ccc(F)cc3)c2cc1OC (stereo not drawn)	none (no result: INS promoter inh)
Cc1cc(NC(=S)N(CCCN2CCN(C)CC2)Cc2ccco2)ccc1Cl	Autophagy HCS active (no result: INS promoter inh)
CC(C)(C)NC(=S)NC1CC1	none (no result: INS promoter inh, Autophagy HCS)
CCOc1cc(CNCc2cccnc2)ccc1OCC(=O)NC(C)(C)C	none (no result: INS promoter inh)
CSCCOC(=O)C1=C(C)Nc2ccc(C)cc2S1	Autophagy HCS active (no result: Ins promoter up)
CCN1C(=O)/C(=C2/Sc3ccccc3N2CC)S/C1=N\c1ncn[nH]1	none (no result: INS promoter inh, Ins promoter up)
COc1ccccc1NNC(=O)c1cccnc1Oc1ccccc1	none (no result: INS promoter inh, Autophagy HCS)
CC(=O)c1sccc1NC(=O)c1ccccc1C(=O)O	none (no result: INS promoter inh, Autophagy HCS)
CCCCSCc1nc2ccccn2c1Br	none
CC(=O)Cc1nsc(NC(=O)c2ccc(-c3cccc(C(F)(F)F)c3)o2)n1	Autophagy HCS active
C/C(=N\NC(=O)C(c1ccccc1)c1ccccc1)c1ccccn1	Autophagy HCS active
COc1ccc(Cn2nnnc2CN2CCC(O)(c3ccc(F)cc3)CC2)cc1	none
CCOC(=O)c1ccc(NC(=O)CN2C(=O)CCC2=O)cc1	none (no result: Ins promoter up)
Cc1ccc(/C=C2/NC(=O)N(Cc3ccccc3F)C2=O)s1	Autophagy HCS active
COC(=O)c1cscc1NC(C)=O	INS promoter inh 75
CCOC(=O)c1c(NC(=O)Cn2cnc([N+](=O)[O-])n2)sc(C)c1C	none
COc1ccc(C[C@H]2CN3C(=NC[C@H]3Cc3ccccc3)N2CCNC(=O)c2ccc(C)c(Br)c2)cc1	none (no result: INS promoter inh, Autophagy HCS)
COc1ccc(C2C=C(c3cccs3)Nc3nc(CCCO)nn32)cc1 (stereo not drawn)	Ins promoter up 5.8
CCOC(=O)CC1C(=O)NCCN1C(=O)c1cc2c(=O)n3cccc(C)c3nc2s1 (stereo not drawn)	none (no result: INS promoter inh)
Cc1cc(-c2ccccc2)n2nc(N)nc2n1	none (no result: INS promoter inh, Autophagy HCS)
CC(=O)Oc1ccc2c(=O)c(Oc3ccccc3)coc2c1OC(C)=O	Autophagy HCS active
COc1ccc(C(=O)/C=C/Nc2ccc([N+](=O)[O-])cc2C)c(OC)c1	Autophagy HCS active
NC(=S)NNC(=O)COc1ccccc1O	none (no result: INS promoter inh, Autophagy HCS)
COc1ccc(OCCn2cc(/C=N/NC(=O)c3ccncc3)c3ccccc32)cc1	none
Cc1ccc(C2(C(F)(F)F)N=C3Sc4cc(C)ccc4N3C(=O)N2)cc1 (stereo not drawn)	Ins promoter up 3.48
Cc1cc2c(cc(C(=O)OCC(=O)NCc3cccs3)n2C(C)C)o1	Autophagy HCS active
O=C(NC(=S)Nc1nc2ccc(F)cc2s1)c1ccco1	none
O=C(C1=NNCC1c1ccccc1)C1OC1c1ccccc1 (stereo not drawn)	none (no result: INS promoter inh, Autophagy HCS)
COc1cccc(S(=O)(=O)NCc2ccc(C(=O)Nc3ccc(Cl)c(Cl)c3)cc2)c1	Ins promoter up 3.1
O=C(OCc1ccccn1)c1ccc(COc2ccc3ccccc3c2)o1	none (no result: INS promoter inh, Autophagy HCS)
CC(C)(C)c1cc(C(F)(F)F)c(C#N)c(=O)[nH]1	none
CCOC(=O)c1c(C)cc(C)n2c1nc1ccccc12	INS promoter inh 75
CCN(C(=O)CSc1nc2cc(C(=O)OC)ccc2c(=O)n1Cc1ccco1)c1cccc(C)c1	Ins promoter up 4.5 (no result: INS promoter inh)
O=c1[nH]c2cccnc2n1Cc1ccccc1	INS promoter inh 82
C/C(=C\C(=O)C(F)(F)F)Nc1ccc(C(F)(F)F)cc1	none
COc1ccc(CN(C2CCCC2)S(=O)(=O)c2ccc(-n3cnnn3)cc2)cc1	INS promoter inh 82.8
O=C1/C(=C/c2ccccc2)NC(=S)N1C(c1ccccc1)c1ccccc1	Autophagy HCS active (no result: Ins promoter up)
CC(C)(C)c1nc(NC(=O)Nc2ccccc2)sc1Br	none (no result: INS promoter inh)
CCOc1ccc(NC2=NCC(=O)N2Cc2cccs2)cc1	Ins promoter up 4.8
O=S(=O)(Nc1cc2nc3ccccc3nc2n1Cc1ccccc1)c1ccc(Cl)cc1	Autophagy HCS active (no result: INS promoter inh, Ins promoter up)
Cc1cc(C)c2c(N)c(C(=O)c3ccc(Cl)c(Cl)c3)sc2n1	INS promoter inh 70 (no result: Ins promoter up)
COc1ccc(CC(=O)Nc2ccc(-c3noc(-c4cc(OC)c(OC)c(OC)c4)n3)cc2)cc1	Autophagy HCS active
Cn1nc(C(=O)OCC(=O)Nc2cccc(S(=O)(=O)N3CCCC3)c2)c2ccccc2c1=O	none (no result: INS promoter inh, Autophagy HCS)
COc1ccc2nc(N3C(=O)CNC3=S)sc2c1	none (no result: INS promoter inh, Ins promoter up, Autophagy HCS)
CCCCNC(=O)COC(=O)c1ccccc1F	none (no result: INS promoter inh, Autophagy HCS)
COc1ccc(OCC(=O)N(C)Cc2ccccc2)cc1	Autophagy HCS active (no result: INS promoter inh)
O=c1oc2cc(Oc3c([N+](=O)[O-])cc(C(F)(F)F)cc3[N+](=O)[O-])ccc2c2c1CCCC2	Dynein transport -3.8 (no result: INS promoter inh)
Cc1[nH][nH]c(=O)c1C(c1ccc(-c2ccc(Cl)c(C(=O)O)c2)o1)c1c(C)[nH][nH]c1=O	Autophagy HCS active (no result: INS promoter inh)
O=C(NC1=NCCS1)C1Cc2ccccc2CN1C(=O)c1ccccc1 (stereo not drawn)	Ins promoter up 3.06
Cc1c(N=C2N=C(NC(=O)c3ccc(F)cc3)c3ccccc32)c(=O)n(-c2ccccc2)n1C	none (no result: INS promoter inh)
Cc1cc(C(=O)CSc2nncn2C)c(C)n1-c1ccccc1	none (no result: INS promoter inh)
CCOC(=O)/C(C#N)=C1\SS/C(=C(/C#N)C(=O)OCC)S1	none (no result: INS promoter inh, Autophagy HCS)
Cc1ccc(NC(=O)CSc2nnc(-c3ccccn3)n2N)c(Br)c1	none (no result: INS promoter inh, Autophagy HCS)
O=C(COC(=O)c1ccc(O)cc1)Nc1ccccc1[N+](=O)[O-]	none (no result: INS promoter inh)

Assay outcomes from PubChem.
